Data published in ChEMBL document CHEMBL4052816, “Development of Clickable Monophosphoryl Lipid A Derivatives toward Semisynthetic Conjugates with Tumor-Associated Carbohydrate Antigens” (J Med Chem, 2017).
Active and inactive are the calls of the source. The calls are words filed in the database; no cut-off is given here.

Assays:
[1] = system: BMDM; experiment: Immunostimulatory activity in C57BL/6 mouse BMDM assessed as increase in IL-6 production at 20 ug/ml after 6 to 72 hrs by ELISA; format: functional, cell-based
Outline: (§1)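 Bone marrow macrophages from wild-type C57BL/6 mice (0.5 × 10^6/well) were grown for 24 h, then given fresh medium containing compound at 20 μg/mL for 6, 24, 48 and 72 h. Three independent experiments were run, means ± SD.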

[2] = system: BMDM; experiment: Immunostimulatory activity in C57BL/6 mouse BMDM assessed as increase in IL-12 production at 20 ug/ml after 6 to 72 hrs by immunoassay; format: functional, cell-based; outline: as §1
[3] = system: THP-1; experiment: Cytotoxicity against human THP1 cells assessed as decrease in cell viability at 0.1 to 20 ug/ml after 6 to 48 hrs by SRB assay; format: cell-based
Outline: (§2)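 THP-1 cells and C57BL/6 wild-type bone marrow-derived macrophages were kept in RPMI with 10% FBS, penicillin and streptomycin at 37 °C and 5% CO2. BMDM medium also contained gentamycin. Cells were exposed to compound at 20, 10, 1 and 0.1 μg/mL, and viability was read with a colorimetric assay.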

[4] = system: BMDM; experiment: Immunostimulatory activity in C57BL/6 mouse BMDM assessed as increase in IL-10 production at 20 ug/ml after 6 to 72 hrs by immunoassay; format: functional, cell-based; outline: as §1
[5] = system: BMDM; experiment: Immunostimulatory activity in C57BL/6 mouse BMDM assessed as increase in CD80 production at 20 ug/ml after 6 to 72 hrs by flow cytometric method; format: functional, cell-based
Outline: (§3)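 C57BL/6 BMDM (0.5 × 10^6/well) were stimulated with compound at 20 μg/mL for 6, 24, 48 and 72 h. Cells were then stained with phycoerythrin-conjugated anti-CD40, anti-CD80 or anti-CD86, plus allophycocyanin-conjugated anti-MHC class II. Isotype antibodies set nonspecific binding, and cells were analysed by flow cytometry. Three independent experiments were run.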

[6] = system: THP-1; experiment: Immunostimulatory activity in human THP1 cells assessed as increase in IL-10 production at 20 ug/ml after 6 to 72 hrs by immunoassay; format: functional, cell-based
Outline: (§4)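 THP-1 cells (0.5 × 10^6/well) were grown in RPMI/10% FBS for 24 h, then given fresh medium containing compound at 20 μg/mL for 6, 24, 48 and 72 h. Cell-free supernatants were assayed for IL-8 and IL-6 by ELISA, and for IL-10, IFN-γ and TNF-α by a human Th1/Th2 multiplex bead immunoassay. Results were pooled from three independent experiments, means ± SD.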

[7] = system: THP-1; experiment: Immunostimulatory activity in human THP1 cells assessed as increase in TNF-alpha production at 20 ug/ml after 6 to 72 hrs by immunoassay; format: functional, cell-based; outline: as §4
[8] = system: BMDM; experiment: Immunostimulatory activity in C57BL/6 mouse BMDM assessed as increase in IFN-gamma production at 20 ug/ml after 6 to 72 hrs by immunoassay; format: functional, cell-based; outline: as §1
[9] = system: THP-1; experiment: Immunostimulatory activity in human THP1 cells assessed as increase in IFN-gamma production at 20 ug/ml after 6 to 72 hrs by immunoassay; format: functional, cell-based; outline: as §4
[10] = system: BMDM; experiment: Immunostimulatory activity in C57BL/6 mouse BMDM assessed as increase in IL-5 production at 20 ug/ml after 6 to 72 hrs by immunoassay; format: functional, cell-based; outline: as §1
[11] = system: BMDM; experiment: Immunostimulatory activity in C57BL/6 mouse BMDM assessed as increase in TNFalpha production at 20 ug/ml after 6 to 72 hrs by ELISA; format: functional, cell-based; outline: as §1
[12] = system: BMDM; experiment: Immunostimulatory activity in C57BL/6 mouse BMDM assessed as increase in IL-4 production at 20 ug/ml after 6 to 72 hrs by immunoassay; format: functional, cell-based; outline: as §1
[13] = system: BMDM; experiment: Immunostimulatory activity in C57BL/6 mouse BMDM assessed as increase in CD86 production at 20 ug/ml after 6 to 72 hrs by flow cytometric method; format: functional, cell-based; outline: as §3
[14] = system: BMDM; experiment: Immunostimulatory activity in C57BL/6 mouse BMDM assessed as increase in IL-2 production at 20 ug/ml after 6 to 72 hrs by immunoassay; format: functional, cell-based; outline: as §1
[15] = system: THP-1; experiment: Immunostimulatory activity in human THP1 cells assessed as increase in IL-8 production at 20 ug/ml after 6 to 72 hrs by ELISA; format: functional, cell-based; outline: as §4
[16] = Cytotoxicity against C57BL/6 mouse BMDM assessed as decrease in cell viability at 20 ug/ml after 6 to 48 hrs by SRB assay; format: cell-based; outline: as §2
[17] = system: BMDM; experiment: Immunostimulatory activity in C57BL/6 mouse BMDM assessed as increase in MHC-class 2 production at 20 ug/ml after 6 to 72 hrs by flow cytometric method; format: functional, cell-based; outline: as §3
[18] = system: BMDM; experiment: Immunostimulatory activity in C57BL/6 mouse BMDM assessed as increase in GM-CSF production at 20 ug/ml after 6 to 72 hrs by immunoassay; format: functional, cell-based; outline: as §1
[19] = system: BMDM; experiment: Immunostimulatory activity in C57BL/6 mouse BMDM assessed as increase in CD40 production at 20 ug/ml after 6 to 72 hrs by flow cytometric method; format: functional, cell-based; outline: as §3
[20] = system: THP-1; experiment: Immunostimulatory activity in human THP1 cells assessed as increase in IL-6 production at 20 ug/ml after 6 to 72 hrs by ELISA; format: functional, cell-based; outline: as §4

Structure (SMILES) | Activity [1] | Activity [2] | Activity [3] | Activity [4] | Activity [5] | Activity [6] | Activity [7] | Activity [8] | Activity [9] | Activity [10] | Activity [11] | Activity [12] | Activity [13] | Activity [14] | Activity [15] | Activity [16] | Activity [17] | Activity [18] | Activity [19] | Activity [20]
C#CCCCCNC(=O)[C@H]1O[C@@H](OC[C@H]2OC(O)[C@H](NC(=O)C[C@H](O)CCCCCCCCCCC)[C@@H](OC(=O)C[C@H](O)CCCCCCCCCCC)[C@@H]2O)[C@H](NC(=O)C[C@@H](CCCCCCCCCCC)OC(=O)CCCCCCCCCCC)[C@@H](OC(=O)C[C@@H](CCCCCCCCCCC)OC(=O)CCCCCCCCCCCCC)[C@@H]1OP(=O)(O)O (stereo partly specified) | Active | inactive | Non-Toxic | inactive | inactive | Active | Active | inactive | inactive | inactive | Active | inactive | inactive | inactive | Active | Toxic | inactive | inactive | inactive | 
CCCCCCCCCCCCCC(=O)O[C@H](CCCCCCCCCCC)CC(=O)O[C@@H]1[C@@H](NC(=O)C[C@@H](CCCCCCCCCCC)OC(=O)CCCCCCCCCCC)[C@H](OC[C@H]2OC(O)[C@H](NC(=O)C[C@H](O)CCCCCCCCCCC)[C@@H](OC(=O)C[C@H](O)CCCCCCCCCCC)[C@@H]2O)O[C@H](C(=O)O)[C@H]1OP(=O)(O)O (stereo partly specified) | Active | inactive | Non-Toxic | inactive | inactive | Active | Active | inactive | inactive | inactive | Active | inactive | inactive | inactive | Active |  | inactive | inactive | inactive | Active
CCCCCCCCCCCCCC(=O)O[C@H](CCCCCCCCCCC)CC(=O)O[C@@H]1[C@@H](NC(=O)C[C@@H](CCCCCCCCCCC)OC(=O)CCCCCCCCCCC)[C@H](OC[C@H]2OC(O)[C@H](NC(=O)C[C@H](O)CCCCCCCCCCC)[C@@H](OC(=O)C[C@H](O)CCCCCCCCCCC)[C@@H]2O)O[C@H](C(=O)NCCCCCSCCCO[C@H]2O[C@H](CO)[C@H](O)[C@H](O[C@@H]3O[C@H](CO)[C@H](O)[C@H](O)[C@H]3O)[C@H]2NC(C)=O)[C@H]1OP(=O)(O)O (stereo partly specified) | Active | inactive | Non-Toxic | inactive | inactive | Active | Active | inactive | Active | inactive | inactive | inactive | inactive | inactive | Active |  | inactive | inactive | inactive | 
CCCCCCCCCCCCCC(=O)O[C@H](CCCCCCCCCCC)CC(=O)O[C@@H]1[C@@H](NC(=O)C[C@@H](CCCCCCCCCCC)OC(=O)CCCCCCCCCCC)[C@H](OC[C@H]2OC(O)[C@H](NC(=O)C[C@H](O)CCCCCCCCCCC)[C@@H](OC(=O)C[C@H](O)CCCCCCCCCCC)[C@@H]2O)O[C@H](C(=O)NCCCCCCN=[N+]=[N-])[C@H]1OP(=O)(O)O (stereo partly specified) |  | inactive | Non-Toxic | inactive | inactive | Active | Active | inactive | inactive | inactive |  | inactive | inactive | inactive | Active |  | inactive | inactive | inactive | 
CCCCCCCCCCCCCC(=O)O[C@H](CCCCCCCCCCC)CC(=O)O[C@@H]1[C@@H](NC(=O)C[C@@H](CCCCCCCCCCC)OC(=O)CCCCCCCCCCC)[C@H](OC[C@H]2OC(O)[C@H](NC(=O)C[C@H](O)CCCCCCCCCCC)[C@@H](OC(=O)C[C@H](O)CCCCCCCCCCC)[C@@H]2O)O[C@H](C(=O)NCCCCCSCCCO[C@H]2O[C@H](CO)[C@H](O)[C@H](O)[C@H]2NC(C)=O)[C@H]1OP(=O)(O)O (stereo partly specified) |  | inactive | Non-Toxic | inactive | inactive | Active |  | inactive | Active | inactive | Active | inactive | inactive | inactive | Active | Toxic | inactive | inactive | inactive | Active
C=CCCCNC(=O)[C@H]1O[C@@H](OC[C@H]2OC(O)[C@H](NC(=O)C[C@H](O)CCCCCCCCCCC)[C@@H](OC(=O)C[C@H](O)CCCCCCCCCCC)[C@@H]2O)[C@H](NC(=O)C[C@@H](CCCCCCCCCCC)OC(=O)CCCCCCCCCCC)[C@@H](OC(=O)C[C@@H](CCCCCCCCCCC)OC(=O)CCCCCCCCCCCCC)[C@@H]1OP(=O)(O)O (stereo partly specified) | Active | inactive | Non-Toxic | inactive | inactive | Active | Active | inactive | Active | inactive |  | inactive | inactive | inactive | Active | Toxic | inactive | inactive | inactive | Active
CCCCCCCCCCCCCC(=O)O[C@H](CCCCCCCCCCC)CC(=O)O[C@@H]1[C@@H](NC(=O)C[C@@H](CCCCCCCCCCC)OC(=O)CCCCCCCCCCC)[C@H](OC[C@H]2OC(O)[C@H](NC(=O)C[C@@H](CCCCCCCCCCC)OC(=O)C[C@H](O)CCCCCCCCCCCCC)[C@@H](O)[C@@H]2O)O[C@H](CO)[C@H]1OP(=O)(O)O (stereo partly specified) |  |  |  |  | Active | Active |  |  | inactive |  |  |  | Active |  | Active |  | Active |  | Active | 
